Compound activity as filed in PubChem BioAssay.
KCNQ1 act: potentiators or activators of human KCNQ1 potassium channel. CHO-K1 KCNQ1, thallium flux FluxOR fluorescence; active compounds read high. B-score at 10 µM. actives 0.35% (n = 310,000). AID 2648;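 active = fluorescence ratio B-score, a plate-corrected score, at least three library SD, with initial intensity B-score within 5 SD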
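Doses: Single concentration per compound, DMSO matched to controls | Test system: KCNQ1-transfected CHO-K1 cells | Timing: 90 min dye loading and 20 min compound exposure, both at room temperature | Measured by: Kinetic FluxOR thallium fluorescence, 10-s 1-Hz baseline, 110-s post-stimulus read | Medium: Assay buffer with matched DMSO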
KCNQ1 block: inhibitors of human KCNQ1 potassium channel | P51787 | CHO-K1 KCNQ1, FluxOR thallium flux fluorescence; active compounds read high | B-score at 10 µM | actives 1.3% (n = 310,000) | AID 2642;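 active = compounds whose thallium flux B-score, printed positive for inhibition, exceeds three library SD while starting fluorescence stays within three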;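 also: channel opened by potassium depolarization with thallium stimulus after 20 min compound exposure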
KCC2 mod: KCC2 (human) Cl- transport modulation; AID 1456; KCC2 cells, thallium flux FluoZin-2 fluorescence; Q9H2X9; actives 2.2% (n = 190,000); B-score of Tl+ flux slope (higher = more flux/activation; lower = inhibition) at 10 µM;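 active = thallium flux slope and its plate-corrected score both differing from the plate sample mean at a set confidence after two filtering rounds, in either direction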;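 also: slope of fluorescence scaled to starting intensity during 10 to 20 s after thallium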
Target sequence (Q9H2X9 whole entry, looked up): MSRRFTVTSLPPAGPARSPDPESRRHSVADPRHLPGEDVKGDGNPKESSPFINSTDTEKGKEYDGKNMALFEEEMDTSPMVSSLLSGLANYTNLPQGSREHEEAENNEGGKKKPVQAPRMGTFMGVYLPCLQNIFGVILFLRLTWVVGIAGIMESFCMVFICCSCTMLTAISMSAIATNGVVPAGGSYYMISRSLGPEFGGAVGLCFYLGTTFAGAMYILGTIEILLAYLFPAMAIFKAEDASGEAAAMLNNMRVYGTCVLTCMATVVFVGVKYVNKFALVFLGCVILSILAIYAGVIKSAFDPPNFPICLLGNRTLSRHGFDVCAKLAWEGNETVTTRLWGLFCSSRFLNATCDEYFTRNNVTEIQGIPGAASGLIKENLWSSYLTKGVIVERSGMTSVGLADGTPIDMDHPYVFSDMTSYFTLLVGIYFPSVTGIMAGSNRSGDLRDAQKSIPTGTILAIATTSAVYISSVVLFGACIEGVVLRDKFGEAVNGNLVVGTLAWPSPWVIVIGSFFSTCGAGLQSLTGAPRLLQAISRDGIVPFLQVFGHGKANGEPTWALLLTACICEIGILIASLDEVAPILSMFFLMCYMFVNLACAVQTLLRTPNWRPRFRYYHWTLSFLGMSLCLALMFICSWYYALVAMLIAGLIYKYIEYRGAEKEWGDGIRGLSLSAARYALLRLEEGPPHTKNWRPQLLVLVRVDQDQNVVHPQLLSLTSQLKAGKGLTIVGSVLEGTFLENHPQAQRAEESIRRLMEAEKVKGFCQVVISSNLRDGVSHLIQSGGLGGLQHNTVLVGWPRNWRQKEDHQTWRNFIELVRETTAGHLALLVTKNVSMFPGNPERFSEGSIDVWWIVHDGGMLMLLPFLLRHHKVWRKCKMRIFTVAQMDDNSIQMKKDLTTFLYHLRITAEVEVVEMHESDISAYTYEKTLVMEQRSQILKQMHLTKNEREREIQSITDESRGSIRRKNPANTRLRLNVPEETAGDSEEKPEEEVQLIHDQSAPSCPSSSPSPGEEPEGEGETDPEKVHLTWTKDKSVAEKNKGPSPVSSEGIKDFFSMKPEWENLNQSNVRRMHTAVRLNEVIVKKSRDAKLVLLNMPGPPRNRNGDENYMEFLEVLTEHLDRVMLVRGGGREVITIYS
hERG rescue: hERG (human) protection from proarrhythmic block | Q12809 | CHO-hERG, FluxOR thallium flux, dofetilide IC70 present | activation (rescue from dofetilide block), less the hit threshold, % at 10 µM | actives 0.51% (n = 310,000);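 active = activation above the mean of controls blocked by dofetilide plus 5 SD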;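 also: thallium influx through hERG after potassium depolarization seen as dye fluorescence rise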
Mot1-301 SUMO: SUMOylation pathway inhibition by Mot1-301 growth rescue. S. cerevisiae Mot1-301 growth rescue, ATP luminescence, 38.5C; percent above DMSO median, 100 means doubled. growth rescue, % at 18.8 µM. actives 1% (n = 320,000);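 active = every valid replicate shows activation above 250% relative to neutral control wells; inactive = the rest, any valid replicate at or below 250%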
AI-2 QS mod: Vibrio harveyi AI-2 quorum sensing modulation. Vibrio harveyi JMH597 AI-2 luminescence/OD600 ratio, 9 h; active compounds read low; strain lacks LuxN and CqsS sensors; 0 = neutral-control median. actives 0.4% (n = 300,000). activity change, % at 7.5 µM; in the data active = activity change below about -75%, passing the limit was not always enough;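 also: luminescence divided by OD600 gain over 9 h not by final OD600 alone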
Yeast Mot1 SUMO: inhibits SUMO pathway, affecting Mot1-301 yeast growth. shares compounds with Mot1-301 SUMO. S. cerevisiae Mot1-301 galactose growth, ATP luminescence, 24 h; -100 = growth of slx-deleted rescue strain. growth activity, percent, % at 42 µM. 2,300 tested, under 10 active. AID 493004;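 active = Signal drops as the depositor expects, and the fitted half-maximal dose is no more than ten times the top valid tested dose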;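 also: more negative values mean stronger growth rescue toward the control strain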
Large screens that a line does not name were inactive (follow-up assays come after a bar, where shown). In the library only some 4.2% were active in any assay of this set; here they are far more common.

CC(=O)N1CCN(CC(O)COc2ccc(OCc3ccccc3)cc2)CC1 (stereo not given)	Mot1-301 SUMO 402.3 | Yeast Mot1 SUMO inactive
Cc1ccc(NC(=O)N[C@H](C(=O)O)C(C)C)c(C)c1	Mot1-301 SUMO 830 | Yeast Mot1 SUMO inactive
N=c1oc2cc(O)ccc2cc1C(=O)Nc1ccccn1	none (no result: KCNQ1 act, KCNQ1 block, hERG rescue, AI-2 QS mod)
Cc1cccc(NC(=S)NC(=O)/C=C/c2ccco2)c1	Mot1-301 SUMO 705.8 | Yeast Mot1 SUMO inactive
Cc1cc(C)cc(OC(=O)CS(=O)c2ccc(C(F)(F)F)cc2[N+](=O)[O-])c1 (stereo not given)	Mot1-301 SUMO 511.2 (no result: KCC2 mod) | Yeast Mot1 SUMO inactive
Cc1ccc(NS(=O)(=O)c2cc(Br)cnc2N)c(Cl)c1	none (no result: KCC2 mod)
Cc1cccc(N=Nc2cnc(N)s2)c1	none
COc1ccc(C(=O)NC(=S)Nc2ccc(CN3CCOCC3)cc2)cc1OC	none
CC(C)NC(=O)COc1ccc(S(=O)(=O)N(C)Cc2ccccc2)cc1	Mot1-301 SUMO 363 | Yeast Mot1 SUMO inactive
Cc1ccc(C)c(C(=O)COC(=O)c2n[nH]c3ccccc23)c1	none (no result: KCNQ1 act, KCNQ1 block, KCC2 mod, hERG rescue, AI-2 QS mod)
CN(C(=S)NC1=CCS(=O)(=O)C1)C1CCCCC1	Mot1-301 SUMO 581 | Yeast Mot1 SUMO inactive
CC(C)NC(=S)NC(=O)/C=C/c1ccc(F)cc1	none
CCOC(=O)c1c(NC(=O)C2C3CCC(O3)C2C(=O)O)sc2c1CCC(CC)C2 (stereo not given)	none
CCOc1ccc(N(C(=O)C2CCCO2)C2C=CS(=O)(=O)C2)cc1 (stereo not given)	Mot1-301 SUMO 814.4 | Yeast Mot1 SUMO inactive
O=C(NC1CCN(Cc2ccccc2)CC1)c1ccccc1OCc1ccccc1	none (no result: KCC2 mod)
Cc1ccc2c(c1)c1c(n2CC(O)CN2CCOCC2)CCCC1 (stereo not given)	none (no result: KCC2 mod)
N#Cc1ccc(S(=O)(=O)N2CCN(CC(=O)NCC3(N4CCOCC4)CCCCC3)CC2)cc1	none (no result: KCNQ1 act, KCNQ1 block, KCC2 mod, hERG rescue, AI-2 QS mod)
Cc1nc2c(C(=O)NCCC(C)C)c[nH]n2c(=O)c1Cl	none
COc1cc(NC(=O)COC(=O)Cc2ccsc2)cc(OC)c1	none (no result: KCNQ1 act, KCNQ1 block, KCC2 mod, hERG rescue, AI-2 QS mod)
CCC(C)NC(=O)CSc1nnc(-c2cc(-c3ccc(C)cc3)nc3ccccc23)n1N (stereo not given)	Mot1-301 SUMO 971 | Yeast Mot1 SUMO inactive
COCCCNC(=O)CN(c1ccc(F)cc1)S(=O)(=O)c1ccc2c(c1)OCCO2	none (no result: KCC2 mod)
O=C(O)C1=C[C@H](c2ccc(F)cc2)C[C@H](OCCCCO)O1	none
O=C(COC(=O)c1cccnc1)Nc1ccc2c(c1)OCO2	none (no result: Mot1-301 SUMO)
O=C(c1cc2c(ccc3ccccc32)oc1=O)N1CCCC1	Mot1-301 SUMO 495.2 (no result: KCC2 mod) | Yeast Mot1 SUMO inactive
C[C@H](NC(=O)OC(C)(C)C)C(=O)NCC1CCC(C(=O)N[C@@H](Cc2ccccc2)C(=O)O)CC1 (stereo not given in full)	Mot1-301 SUMO 477.4 (no result: KCC2 mod) | Yeast Mot1 SUMO inactive
Cc1cccc(CSc2ccc(-c3ccco3)nn2)c1	Mot1-301 SUMO 667.5 | Yeast Mot1 SUMO inactive
O=S(=O)(O)c1ccc(N=NNc2ccc(Br)cc2)cc1	Mot1-301 SUMO 539 (no result: KCC2 mod) | Yeast Mot1 SUMO inactive
CC(=O)Nc1cccc(OCC(O)Cn2cnc3ccccc32)c1 (stereo not given)	none (no result: KCC2 mod)
O=C(Nc1cc(SCCO)cc([N+](=O)[O-])c1)c1ccc(Br)o1	none
CCC(C)C(=O)Nc1nnc(SCC(=O)NC(C)(C)C)s1 (stereo not given)	none
CCC(=O)NC(=S)Nc1ccc(NC(=S)NC(=O)c2ccc(C)cc2)cc1	none
c1ccc(-c2ccccc2-c2nc(-c3ccncc3)no2)cc1	none
